Laboratory results: ChEMBL document CHEMBL3525985, “Regiospecificity and stereospecificity of human UDP-glucuronosyltransferases in the glucuronidation of estriol, 16-epiestriol, 17-epiestriol, and 13-epiestradiol” (Drug Metab Dispos, 2013)

Assays:
Format in all cases: ADME
Conditions in all cases: recombinant enzyme
[1] = target: T1, UDP-glucuronosyltransferase 1A3 (Homo sapiens, UniProt P35503); assay: Drug metabolism assessed as recombinant human C-terminal His-tagged UGT1A3-mediated estradiol-3-glucuronide formation at 200 uM after 15 to 60 mins by HPLC analysis in presence of UDPGA
T1 sequence (P35503 whole entry): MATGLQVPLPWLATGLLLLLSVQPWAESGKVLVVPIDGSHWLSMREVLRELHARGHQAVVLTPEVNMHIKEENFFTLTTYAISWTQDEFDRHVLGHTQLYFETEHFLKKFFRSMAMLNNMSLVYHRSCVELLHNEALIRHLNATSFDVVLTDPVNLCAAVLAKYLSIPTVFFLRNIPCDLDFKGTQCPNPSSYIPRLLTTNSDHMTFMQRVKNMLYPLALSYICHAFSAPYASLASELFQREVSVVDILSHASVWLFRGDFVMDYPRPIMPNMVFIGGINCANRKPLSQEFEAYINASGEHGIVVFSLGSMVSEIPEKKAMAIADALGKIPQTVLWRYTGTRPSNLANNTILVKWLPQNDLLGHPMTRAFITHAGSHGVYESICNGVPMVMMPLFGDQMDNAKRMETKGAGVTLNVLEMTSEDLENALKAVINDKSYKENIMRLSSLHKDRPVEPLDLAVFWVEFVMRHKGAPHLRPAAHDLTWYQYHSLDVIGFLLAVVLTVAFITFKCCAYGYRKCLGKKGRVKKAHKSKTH
How it was run: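 Screening at a single substrate concentration of 200 μM, in triplicate. The reaction used 5 or 50 µg of UGT-enriched insect cell membranes in 50 mM phosphate pH 7.4 with 10 mM MgCl₂ and 5 mM UDPGA, 10% final DMSO. Incubation was 15–60 min at 37°C. Perchloric acid stopped the reaction and supernatants were analysed by HPLC. Controls lacked UDPGA. Rates were normalized to relative UGT expression level.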

[2] = target: T2, UDP-glucuronosyltransferase 2B15 (Homo sapiens, UniProt P54855); assay: Drug metabolism assessed as recombinant human C-terminal […]-mediated estradiol-3-glucuronide/estradiol-17-glucuronide formation at 200 uM after 15 to 60 mins by HPLC analysis in presence of UDPGA
T2 sequence (P54855 whole entry): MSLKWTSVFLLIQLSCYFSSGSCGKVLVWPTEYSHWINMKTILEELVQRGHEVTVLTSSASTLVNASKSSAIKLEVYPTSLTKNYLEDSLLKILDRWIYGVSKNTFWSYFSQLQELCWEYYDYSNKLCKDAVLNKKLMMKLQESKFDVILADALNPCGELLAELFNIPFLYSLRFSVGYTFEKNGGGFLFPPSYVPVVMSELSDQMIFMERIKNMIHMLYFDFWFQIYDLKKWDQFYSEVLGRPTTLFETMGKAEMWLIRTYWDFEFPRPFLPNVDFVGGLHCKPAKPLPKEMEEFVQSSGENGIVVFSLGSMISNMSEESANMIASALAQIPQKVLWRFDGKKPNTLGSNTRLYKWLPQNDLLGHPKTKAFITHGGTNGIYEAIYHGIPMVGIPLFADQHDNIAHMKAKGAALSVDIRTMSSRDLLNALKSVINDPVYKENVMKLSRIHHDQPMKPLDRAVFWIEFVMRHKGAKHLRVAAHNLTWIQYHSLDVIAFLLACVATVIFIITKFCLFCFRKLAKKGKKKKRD

[3] = target: T3, UDP-glucuronosyltransferase 2B17 (Homo sapiens, UniProt O75795); assay: Drug metabolism assessed as recombinant human C-terminal His-tagged UGT2B17-mediated estriol-17-glucuronide formation after 15 to 60 mins by Michaelis-Menten equation analysis in presence of UDPGA
T3 sequence (O75795 whole entry): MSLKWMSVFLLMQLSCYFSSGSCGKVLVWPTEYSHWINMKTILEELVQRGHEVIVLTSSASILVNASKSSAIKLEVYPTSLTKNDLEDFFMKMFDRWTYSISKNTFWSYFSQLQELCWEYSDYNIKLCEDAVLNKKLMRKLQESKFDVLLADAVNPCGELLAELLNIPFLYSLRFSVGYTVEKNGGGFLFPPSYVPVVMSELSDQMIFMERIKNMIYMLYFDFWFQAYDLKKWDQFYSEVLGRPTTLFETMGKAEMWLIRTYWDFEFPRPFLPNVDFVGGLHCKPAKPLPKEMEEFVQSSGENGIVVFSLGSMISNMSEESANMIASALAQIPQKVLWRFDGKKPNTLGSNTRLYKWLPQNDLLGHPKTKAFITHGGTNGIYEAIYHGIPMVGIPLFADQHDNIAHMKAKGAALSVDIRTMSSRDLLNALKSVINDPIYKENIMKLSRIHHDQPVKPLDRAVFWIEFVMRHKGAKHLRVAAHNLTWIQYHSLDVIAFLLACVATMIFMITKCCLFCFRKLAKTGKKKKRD

[4] = target: T4, UDP-glucuronosyltransferase 2B7 (Homo sapiens, UniProt P16662); assay: Drug metabolism assessed as recombinant human C-terminal His-tagged UGT2B7-mediated 17-epiestriol-17-glucuronide formation at 4 mg after 5 hrs by NMR spectroscopic analysis in presence of UDPGA
T4 sequence (P16662 whole entry): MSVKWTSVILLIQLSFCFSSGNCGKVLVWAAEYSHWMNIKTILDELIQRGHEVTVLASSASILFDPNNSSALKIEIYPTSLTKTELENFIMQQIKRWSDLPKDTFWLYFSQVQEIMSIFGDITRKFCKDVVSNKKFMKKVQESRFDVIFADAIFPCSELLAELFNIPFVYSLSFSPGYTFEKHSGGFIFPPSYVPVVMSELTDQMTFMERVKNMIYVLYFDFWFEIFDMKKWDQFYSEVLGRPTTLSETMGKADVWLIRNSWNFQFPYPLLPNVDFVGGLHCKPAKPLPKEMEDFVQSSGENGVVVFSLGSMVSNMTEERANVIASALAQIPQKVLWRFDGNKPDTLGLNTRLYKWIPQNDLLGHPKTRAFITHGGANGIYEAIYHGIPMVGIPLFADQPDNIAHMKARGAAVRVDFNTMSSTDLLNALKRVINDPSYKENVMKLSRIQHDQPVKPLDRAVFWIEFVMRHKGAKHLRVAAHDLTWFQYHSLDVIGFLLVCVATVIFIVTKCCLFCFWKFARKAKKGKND
How it was run: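 Preparative biosynthesis: 4 mg 17-epiestriol with fresh UGT2B7-enriched insect-cell homogenate (about 500 mg total protein) in 25 ml. Contained 50 mM phosphate pH 7.4, 10 mM MgCl₂, 50 mM UDPGA and 10% DMSO. Glucuronides fractionated by HPLC with 0.1% HCOOH eluent and 280 nm UV, then concentrated and lyophilized for NMR.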

C[C@]12CC[C@@H]3c4ccc(O)cc4CC[C@H]3[C@@H]1CC[C@@H]2O [ESTRADIOL]
Drug metabolism [1]: metabolite_detected
Drug metabolism [2]: metabolite_detected

C[C@]12CC[C@@H]3c4ccc(O)cc4CC[C@H]3[C@@H]1C[C@@H](O)[C@@H]2O [ESTRIOL]
Drug metabolism [3]: 4 pmol/min/mg

C[C@]12CC[C@@H]3c4ccc(O)cc4CC[C@H]3[C@@H]1C[C@@H](O)[C@H]2O
Drug metabolism [4]: metabolite_detected
